Reference: paper PMC3190987 (The Journal of Biological Chemistry, 2011)
Where two headings read alike, the source gives them in different places.

T1: c-Jun (Homo sapiens, UniProt P05412, S292Y)
T1 sequence (P05412 with tags, fused parts or gaps S292Y): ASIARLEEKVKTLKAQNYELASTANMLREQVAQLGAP


Tests used:
[1] = molecular target: c-Jun (37-residue leucine zipper peptide); test: ITC
[2] = molecular target: c-Jun (37-residue leucine zipper peptide); test: CD thermal denaturation
[3] = CD spectra of peptides in isolation; format: physicochemical; details: for helicity in isolation: peptide in isolation, from θ222, 20 °C
Method in brief: (§1)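 CD spectra of homodimeric or c-Jun heterodimeric samples, 150 μM total peptide, 10 mM potassium phosphate, 100 mM KF, pH 7, 1-mm cell. Scans 300–190 nm at 20 °C (pre- and post-melt) and at −8 °C. Converted to molar residue ellipticity, giving θ222/θ208. Fraction helicity taken from θ222 with k = 2.4 and T = 293 K.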

c-Jun-DHFR2 = test: Growth competition under PCA conditions; format: cell-based, Escherichia coli; details: M9 minimal media with trimethoprim and IPTG; A600 hourly, in duplicate
Method in brief: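 Split murine DHFR complementation in E. coli: library peptide fused to DHFR fragment 1, c-Jun to fragment 2, both lac-driven. Strains came from single colonies on PCA plates with sequence-verified plasmids. Growth rates were monitored under selection in M9 minimal medium with ampicillin, chloramphenicol, kanamycin, trimethoprim and IPTG (1 mM induction).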

c-Jun [4] = molecular target: T1, c-Jun; test: Isothermal titration calorimetry; format: binding; details: for ΔH / ΔGbind (ITC) / TΔS (ΔH − ΔG): ITC, 20 °C; for ΔH: pH 7, one-site model; for ΔGbind (ITC): calculated by Equation 4; for TΔS (ΔH − ΔG): calculated from ΔH and ΔGbind
Method in brief: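 VP-ITC at 20 °C in 10 mM potassium phosphate, 100 mM KF, pH 7. Syringe peptide at 175–250 μM was injected 25 × 5 μl into cell peptide at 10–40 μM; syringe and cell partners were also swapped. Each run was done at least twice. Isotherms fitted to a 1:1 one-site model for Kd and ΔH. ΔG calculated at 293.15 K; TΔS from ΔH and ΔG.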

c-Jun [5] = molecular target: T1, c-Jun; test: CD dimer exchange experiment; format: binding; details: CD spectra, total peptide 150 μM
Method in brief: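 Equilibrium mixing followed by CD in 10 mM potassium phosphate, 100 mM KF, pH 7. Spectra recorded for the c-Fos homodimer and for the test peptide–c-Jun heterodimer, each at 150 μM total peptide. Equal volumes of the two solutions were then mixed, keeping the final total peptide at 150 μM, and the spectrum was re-recorded.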

[6] = Thermal melts followed by CD at 222 nm, homodimers; format: physicochemical; details: homodimer; CD 222 nm, 150 μM total peptide, pH 7
Method in brief: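 CD thermal denaturation at 222 nm, 150 μM total peptide, 10 mM potassium phosphate, 100 mM KF, pH 7. Started at −8 °C and stepped in 1 °C increments with a 30 s hold, signal averaged over 4 s per point. Tm obtained by least-squares fit to a two-state model (modified Gibbs-Helmholtz).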

c-Jun [7] = molecular target: T1, c-Jun; test: CD spectra of heterodimeric complexes with c-Jun; details: for θ222/θ208 (20 °C) / Fraction helical (fH): heterodimer with c-Jun; for θ222/θ208 (20 °C): CD, 150 μM total peptide, pH 7, 20 °C; for Fraction helical (fH): from θ222, 20 °C
Method in brief: as §1

[8] = homodimer; cited from earlier work
c-Jun [9] = molecular target: T1, c-Jun; details: heterodimer with c-Jun; cited from earlier work

| Molecule | Ka [1] [M⁻¹] | Kd [2] [µM] | affinity for c-Jun by E. coli growth rate (c-Jun-DHFR2) | ΔH (c-Jun [4]) [kJ/mol] | ΔGbind (ITC) (c-Jun [4]) [kJ/mol] | TΔS (ΔH − ΔG) (c-Jun [4]) [kJ/mol] | θ222/θ208 (20 °C) (c-Jun [7]) | Fraction helical (fH) (c-Jun [7]) [%] | other results |
| --- | --- | --- | --- | --- | --- | --- | --- | --- | --- |
| c-Fos (37-residue leucine zipper peptide) | 38000 | 26.6 | – | – | – | – | – | – | – |
| ASLDELQREIEQLEELNYALQKEIEDLQKQGAP [4hFosW] | – | – | much improved affinity over c-Fos | -59 ± 0.84 | -36.8 ± 0.42 | -22.2 ± 0.84 | 0.99 | 60.4 | gain in helicity in isolation relative to FosW [3]: ~7%; magnitude of the CD peak at 222 nm ([3]; homodimeric complex, 20 °C): approximately −87 millidegrees; ratio θ222/θ208 ([3]; peptide in isolation (homodimeric)): ~1.0; helicity in isolation [3]: 50.6%; loss of stability of complex with c-Jun relative to c-Jun-FosW (c-Jun [4]; ITC free energy of binding): around 1 kcal/mol; specificity for c-Jun in the presence of c-Fos (c-Jun [5]): specific for c-Jun in the presence of c-Fos; Tm [6]: 36 °C; magnitude of the CD peak at 222 nm (c-Jun [7]; heterodimeric complex with c-Jun, 20 °C): approximately −112 millidegrees; gain in helicity of complex with c-Jun over c-Jun-FosW (c-Jun [7]; measured helicity by CD): ~25% |
| ASIARLEEKVKTLKAQNYELASTANMLREQVAQLGAP [c-Jun] | – | – | – | – | – | – | – | – | Tm [8]: 24 °C |
| ASLDELQAEIEQLEERNYALRKEIEDLQKQLEKLGAP [FosW] | – | – | much improved affinity over c-Fos | -44.4 ± 0.84 | -41.4 ± 0.42 | -2.9 ± 0.84 | 1.0 | 35.8 | helicity in isolation [3]: 43.7% |
| ASTDTLQAETDQLEDEKYALQTEIANLLKEKEKLGAP [c-Fos] | – | – | lower affinity interaction | -3.3 ± 1.7 | -25.5 ± 1.7 | 22.2 ± 2.1 | 0.75 | 3.6 | Tm (c-Jun [9]): 16 °C |
| Ac-ASLDELQAEIEQLEERNYALRKEIEDLQKQLEKLGAP-NH2 [FosW] | 2.2e+07 | 0.045 | – | – | – | – | – | – | dH [1]: -44.4 kJ/mol; stoichiometry N [1]: 0.65; Tm [2]: 63 °C |
| Ac-ASLDELQREIEQLEELNYALQKEIEDLQKQGAP-NH2 [4hFosW] | 2.1e+06 | 0.487 | – | – | – | – | – | – | dH [1]: -59 kJ/mol; stoichiometry N [1]: 1.05; Tm [2]: 49 °C |
